Reference: ChEMBL document CHEMBL3217512, “Indole/triazole conjugates are selective inhibitors and inducers of bacterial biofilms” (Medchemcomm, 2013)

Columns and labels:
[1] = test system: Staphylococcus aureus; experiment: Antimicrobial activity against Staphylococcus aureus 29213 assessed as effect on planktonic growth at IC50 after 2 to 24 hrs; format: organism-based; conditions: in vivo
[2] = test system: Escherichia coli; experiment: Induction of biofilm formation in Escherichia coli K-12 ER2718 at 50 uM after 24 hrs by crystal violet staining-based assay relative to control; format: functional
Procedure, shortened: (§1)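 Static biofilm assay with compounds at 50 μM and crystal violet read-out, relative to an untreated control. Compounds increasing biofilm by less than 50% were called inducers, and by more than 50% strong inducers.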

[3] = test system: Escherichia coli; experiment: Antimicrobial activity against Escherichia coli K-12 ER2718 assessed as effect on planktonic growth at PC50 after 2 to 24 hrs; format: organism-based
[4] = test system: Escherichia coli; experiment: Antimicrobial activity against Escherichia coli K-12 ER2718 assessed as effect on planktonic growth at IC50 after 2 to 24 hrs by colony count method; format: organism-based
[5] = test system: Staphylococcus aureus; experiment: Inhibition of biofilm formation in methicillin-resistant Staphylococcus aureus BAA 44 at 150 uM after 24 hrs by crystal violet staining-based assay relative to control; format: functional; conditions: BAA 44, 24 h
Procedure, shortened: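 Static biofilm development in MRSA, read out by crystal violet staining against an untreated control. Initial screen at 150 μM. Inhibitors then went to dose-response, with IC50 taken as the concentration giving 50% inhibition of biofilm growth. Induction was judged at 50 μM: under 50% induction counted as "inducer", over 50% as "strong inducer".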

[6] = test system: Acinetobacter baumannii; experiment: Antimicrobial activity against Acinetobacter baumannii 19606 assessed as effect on planktonic growth at IC50 after 2 to 24 hrs by colony count method; design: species or system ATCC 19606
[7] = test system: Escherichia coli; experiment: Antimicrobial activity against Escherichia coli K-12 ER2718 assessed as effect on planktonic growth at PC75 after 2 to 24 hrs; format: organism-based; conditions: in vivo
[8] = test system: Acinetobacter baumannii; experiment: Inhibition of biofilm formation in Acinetobacter baumannii 19606 at 150 uM after 24 hrs by crystal violet staining-based assay relative to control; format: functional; conditions: ATCC 19606 = CIP 70.34 = JCM 6841, 24 h
[9] = test system: Acinetobacter baumannii; experiment: Antimicrobial activity against Acinetobacter baumannii 19606 assessed as effect on planktonic growth at IC50 after 2 to 24 hrs; design: species or system ATCC 19606
[10] = test system: Staphylococcus aureus; experiment: Inhibition of biofilm formation in Staphylococcus aureus 29213 after 24 hrs by crystal violet staining-based assay; format: functional, organism-based; conditions: Staphylococcus aureus, 29213, 24 h
Procedure, shortened: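 Compounds active in the 150 μM screen were taken into dose-response studies under static conditions with a crystal violet read-out. IC50 is the concentration that inhibits 50% of biofilm growth relative to an untreated control.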

[11] = test system: Staphylococcus aureus; experiment: Antimicrobial activity against Staphylococcus aureus 29213 assessed as effect on planktonic growth at IC50 after 2 to 24 hrs by colony count method; format: organism-based; conditions: in vivo
[12] = test system: Escherichia coli; experiment: Antimicrobial activity against Escherichia coli K-12 ER2718 assessed as effect on planktonic growth at PC25 after 2 to 24 hrs; format: organism-based
[13] = test system: Escherichia coli; experiment: Antimicrobial activity against Escherichia coli K-12 ER2718 assessed as effect on planktonic growth at PC50 after 2 to 24 hrs by colony count method; format: organism-based; conditions: in vivo
[14] = test system: Escherichia coli; experiment: Induction of biofilm formation in Escherichia coli K-12 ER2718 assessed as concentration required for 50% promotion of biofilm formation after 24 hrs by crystal violet staining-based assay; format: functional
Procedure, shortened: (§2)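 For strong inducers of E. coli biofilm, dose-response curves were run in the static crystal violet assay. PC25, PC50 and PC75 are the concentrations promoting biofilm formation by 25%, 50% and 75%.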

[15] = test system: Escherichia coli; experiment: Antimicrobial activity against Escherichia coli K-12 ER2718 assessed as effect on planktonic growth at PC75 after 2 to 24 hrs by colony count method; format: organism-based; conditions: in vivo
[16] = test system: Staphylococcus aureus; experiment: Antimicrobial activity against methicillin-resistant Staphylococcus aureus BAA 44 assessed as effect on planktonic growth at IC50 after 2 to 24 hrs; format: organism-based; conditions: in vivo
[17] = test system: Staphylococcus aureus; experiment: Antimicrobial activity against methicillin-resistant Staphylococcus aureus BAA 44 assessed as effect on planktonic growth at IC50 after 2 to 24 hrs by colony count method; format: organism-based; conditions: in vivo
[18] = test system: Escherichia coli; experiment: Induction of biofilm formation in Escherichia coli K-12 ER2718 assessed as concentration required for 75% promotion of biofilm formation after 24 hrs by crystal violet staining-based assay; format: functional; procedure, shortened: as §2
[19] = test system: Escherichia coli; experiment: Antimicrobial activity against Escherichia coli K-12 ER2718 assessed as effect on planktonic growth at IC50 after 2 to 24 hrs; format: organism-based
[20] = test system: Escherichia coli; experiment: Induction of biofilm formation in Escherichia coli K-12 ER2718 assessed as concentration required for 25% promotion of biofilm formation after 24 hrs by crystal violet staining-based assay; format: functional; procedure, shortened: as §2
[21] = test system: Escherichia coli; experiment: Antimicrobial activity against Escherichia coli K-12 ER2718 assessed as effect on planktonic growth at 50 uM after 2 to 24 hrs; format: organism-based
Procedure, shortened: (§3)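 Growth curve analysis of planktonic bacteria with each biofilm inducer at 50 μM, used to assess toxicity.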

[22] = test system: Escherichia coli; experiment: Antimicrobial activity against Escherichia coli K-12 ER2718 assessed as effect on planktonic growth at PC25 after 2 to 24 hrs by colony count method; format: organism-based
[23] = test system: Acinetobacter baumannii; experiment: Antimicrobial activity against Acinetobacter baumannii 19606 assessed as effect on planktonic growth at PC75 after 2 to 24 hrs by colony count method; design: species or system ATCC 19606
[24] = test system: Acinetobacter baumannii; experiment: Antimicrobial activity against Acinetobacter baumannii 19606 assessed as effect on planktonic growth at PC25 after 2 to 24 hrs; design: species or system ATCC 19606
[25] = test system: Acinetobacter baumannii; experiment: Antimicrobial activity against Acinetobacter baumannii 19606 assessed as effect on planktonic growth at PC75 after 2 to 24 hrs; design: species or system ATCC 19606
[26] = test system: Acinetobacter baumannii; experiment: Antimicrobial activity against Acinetobacter baumannii 19606 assessed as effect on planktonic growth at PC50 after 2 to 24 hrs by colony count method; design: species or system ATCC 19606
[27] = test system: Acinetobacter baumannii; experiment: Antimicrobial activity against Acinetobacter baumannii 19606 assessed as effect on planktonic growth at 50 uM after 2 to 24 hrs; design: species or system ATCC 19606; procedure, shortened: as §3
[28] = test system: Acinetobacter baumannii; experiment: Antimicrobial activity against Acinetobacter baumannii 19606 assessed as effect on planktonic growth at PC50 after 2 to 24 hrs; design: species or system ATCC 19606
[29] = test system: Acinetobacter baumannii; experiment: Antimicrobial activity against Acinetobacter baumannii 19606 assessed as effect on planktonic growth at PC25 after 2 to 24 hrs by colony count method; design: species or system ATCC 19606
[30] = test system: Acinetobacter baumannii; experiment: Induction of biofilm formation in Acinetobacter baumannii 19606 at 50 uM after 24 hrs by crystal violet staining-based assay relative to control; format: functional, ATCC 19606 = CIP 70.34 = JCM 6841; procedure, shortened: as §1
[31] = test system: Staphylococcus aureus; experiment: Inhibition of biofilm formation in Staphylococcus aureus 29213 at 150 uM after 24 hrs by crystal violet staining-based assay relative to control; format: functional; conditions: Staphylococcus aureus, 29213, 24 h
[32] = test system: Staphylococcus aureus; experiment: Induction of biofilm formation in Staphylococcus aureus 29213 at 50 uM after 24 hrs by crystal violet staining-based assay relative to control; format: functional; procedure, shortened: as §1
[33] = test system: Staphylococcus aureus; experiment: Antimicrobial activity against Staphylococcus aureus 29213 assessed as effect on planktonic growth at PC75 after 2 to 24 hrs by colony count method; format: organism-based; conditions: in vivo
[34] = test system: Staphylococcus aureus; experiment: Antimicrobial activity against Staphylococcus aureus 29213 assessed as effect on planktonic growth at PC50 after 2 to 24 hrs by colony count method; format: organism-based; conditions: in vivo
[35] = test system: Staphylococcus aureus; experiment: Antimicrobial activity against Staphylococcus aureus 29213 assessed as effect on planktonic growth at PC25 after 2 to 24 hrs; format: organism-based; conditions: in vivo
[36] = test system: Staphylococcus aureus; experiment: Antimicrobial activity against Staphylococcus aureus 29213 assessed as effect on planktonic growth at PC75 after 2 to 24 hrs; format: organism-based; conditions: in vivo
[37] = test system: Staphylococcus aureus; experiment: Antimicrobial activity against Staphylococcus aureus 29213 assessed as effect on planktonic growth at PC50 after 2 to 24 hrs; format: organism-based; conditions: in vivo
[38] = test system: Staphylococcus aureus; experiment: Antimicrobial activity against Staphylococcus aureus 29213 assessed as effect on planktonic growth at 50 uM after 2 to 24 hrs; format: organism-based; procedure, shortened: as §3
[39] = test system: Staphylococcus aureus; experiment: Antimicrobial activity against Staphylococcus aureus 29213 assessed as effect on planktonic growth at PC25 after 2 to 24 hrs by colony count method; format: organism-based; conditions: in vivo

Structure (SMILES)	Activity [1]	Activity [2]	Activity [3]	Activity [4]	inhibition at 150 µM [5]	Activity [6]	Activity [7]	Activity [9]	IC50 [10]	Activity [11]	Activity [12]	Activity [13]	Activity [14]	Activity [15]	Activity [16]	Activity [17]	Activity [18]	Activity [19]	Activity [21]	Activity [22]	other results
CCCCCCCc1ccc(C(=O)NCCn2cc(Cc3c[nH]c4ccccc34)nn2)cc1	Non-toxic	>50%	Non-toxic	Non-toxic	< 5%	Non-toxic	Non-toxic	Non-toxic	175 µM	Non-toxic	Non-toxic	Non-toxic	80.7 µM	Non-toxic	Non-toxic	Non-toxic	119.7 µM	Non-toxic	Non-toxic	Non-toxic	inhibition at 150 µM [8]: 30%; Activity [20]: 50.5 µM
CCCCCCCc1ccc(C(=O)NCCn2cc(Cc3csc4ccccc34)nn2)cc1	Non-toxic	>50%	Non-toxic	Non-toxic	< 5%	Non-toxic	Non-toxic	Non-toxic	83 µM	Non-toxic	Non-toxic	Non-toxic	56.3 µM	Non-toxic	Non-toxic	Non-toxic	93.8 µM	Non-toxic	Non-toxic	Non-toxic	Activity [23]: Non-toxic; Activity [24]: Non-toxic; Activity [25]: Non-toxic; Activity [26]: Non-toxic; Activity [27]: Non-toxic; Activity [28]: Non-toxic; Activity [29]: Non-toxic; Activity [20]: 22.2 µM; Activity [30]: <50%
CCCCCc1ccc(C(=O)NCCn2cc(Cc3csc4ccccc34)nn2)cc1	Non-toxic	>50%	Non-toxic	Non-toxic	< 5%	Non-toxic	Non-toxic	Non-toxic		Non-toxic	Non-toxic	Non-toxic	99.8 µM	Non-toxic	Non-toxic	Non-toxic	151.9 µM	Non-toxic	Non-toxic	Non-toxic	inhibition at 150 µM [8]: < 5%; inhibition at 150 µM [31]: < 5%; Activity [20]: 26.7 µM
CCCCCc1ccc(C(=O)NCCn2cc(Cc3c[nH]c4ccccc34)nn2)cc1	Non-toxic	>50%	Non-toxic	Non-toxic	< 5%	Non-toxic	Non-toxic	Non-toxic	44.4 µM	Non-toxic	Non-toxic	Non-toxic	74.8 µM	Non-toxic	Non-toxic	Non-toxic	111.6 µM	Non-toxic	Non-toxic	Non-toxic	inhibition at 150 µM [8]: < 5%; Activity [20]: 48.3 µM
O=C(Cn1cc(Cc2csc3ccccc23)nn1)Nc1ccccc1	Non-toxic	<50%	Non-toxic	Non-toxic	20%	Non-toxic	Non-toxic	Non-toxic	215 µM	Non-toxic	Non-toxic	Non-toxic		Non-toxic	Non-toxic	Non-toxic		Non-toxic	Non-toxic	Non-toxic	Activity [23]: Non-toxic; Activity [24]: Non-toxic; Activity [25]: Non-toxic; Activity [26]: Non-toxic; Activity [27]: Non-toxic; Activity [28]: Non-toxic; Activity [29]: Non-toxic; Activity [30]: <50%
O=C(NCCn1cc(Cc2c(Br)[nH]c3ccccc23)nn1)c1ccccc1F	Non-toxic	<50%	Non-toxic	Non-toxic	20%	Non-toxic	Non-toxic	Non-toxic		Non-toxic	Non-toxic	Non-toxic		Non-toxic	Non-toxic	Non-toxic		Non-toxic	Non-toxic	Non-toxic	Activity [23]: Non-toxic; Activity [24]: Non-toxic; Activity [32]: <50%; Activity [25]: Non-toxic; Activity [33]: Non-toxic; Activity [34]: Non-toxic; Activity [26]: Non-toxic; Activity [27]: Non-toxic; Activity [35]: Non-toxic; Activity [28]: Non-toxic; Activity [36]: Non-toxic; Activity [29]: Non-toxic; Activity [37]: Non-toxic; Activity [38]: Non-toxic; Activity [39]: Non-toxic; Activity [30]: <50%
